Common to all, as to format: functional, cell-based
In one assay the test system is A549. In words: Cytotoxicity against human A549 cells after 72 hrs by sulforhodamine B assay. Particulars: A549, 72 h. A digest of the protocol:
(§1)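 Cells seeded at 3-5 × 10^3 per well in RPMI-1640 with 10% FBS containing various sample concentrations, incubated 72 h. Attached cells fixed with cold 50% trichloroacetic acid for 30 min, stained with 0.04% SRB for 30 min, bound dye solubilized in 10 mM Tris-base, absorbance read at 515 nm. Triplicate experiments; KBvin is a vincristine-selected MDR KB subline.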

Assay [1] can be described thus: Cytotoxicity against multidrug-resistant human KBVIN cells after 72 hrs by sulforhodamine B assay. A digest of the protocol: as §1
(The SRB assay estimates cell density from bound dye.)

The test system of a further assay is KB. In words: Cytotoxicity against human KB cells after 72 hrs by sulforhodamine B assay. The method, boiled down:
as §1

For a further assay, the system named is DU-145. In words: Cytotoxicity against human DU145 cells after 72 hrs by sulforhodamine B assay. Conditions: DU-145, 72 h. A digest of the protocol: as §1

Turning to `COc1cc([C@@H]2c3cc4c(cc3[C@@H](NC(=O)NS(=O)(=O)c3ccccc3)[C@H]3COC(=O)[C@H]23)OCO4)cc(OC)c1O`, the 50% inhibitory concentration (IC50) (in general, the midpoint of a concentration-inhibition curve) in the assay with A549 turned out to be 8.25 µM; in assay [1] it was 8.76 µM; in the assay on KB it was 8.38 µM; with DU-145, 8.1 µM.
As for `COc1ccc(S(=O)(=O)NC(=O)N[C@@H]2c3cc4c(cc3[C@@H](c3cc(OC)c(O)c(OC)c3)[C@H]3C(=O)OC[C@@H]32)OCO4)cc1`, the half-maximal inhibitory concentration (IC50) worked out at 7.67 µM with A549, 8.79 µM in assay [1], 9.49 µM with KB and 9.66 µM with DU-145.
Take `COc1cc([C@@H]2c3cc4c(cc3[C@@H](NC(=O)NS(=O)(=O)c3ccc(C)cc3)[C@H]3COC(=O)[C@H]23)OCO4)cc(OC)c1O`: the IC50 (in the assay on A549; in assay [1]; with KB; with DU-145) was > 20 µM each time.
On to `COc1cc([C@@H]2c3cc4c(cc3[C@@H](NC(=O)NS(=O)(=O)c3ccc(C(C)C)cc3)[C@H]3COC(=O)[C@H]23)OCO4)cc(OC)c1O`, for which the half-inhibitory concentration (IC50) in the assay with A549 came to 7.72 µM; in assay [1], 8.35 µM; in the assay with KB it was 9.51 µM; in the assay on DU-145 it was 9.32 µM.
`COc1cc([C@@H]2c3cc4c(cc3[C@@H](NC(=O)NS(=O)(=O)c3ccc(F)cc3)[C@H]3COC(=O)[C@H]23)OCO4)cc(OC)c1O`: the IC50 is 7.82 µM in the assay with A549, 7.92 µM in assay [1], 9 µM with KB and 9.61 µM in the assay on DU-145.
For `COc1cc([C@@H]2c3cc4c(cc3[C@@H](NC(=O)NS(=O)(=O)c3ccc(Cl)cc3)[C@H]3COC(=O)[C@H]23)OCO4)cc(OC)c1O` the same measures were 9.03 µM, 7.95 µM, 10.6 µM and 11.5 µM.
For `COc1cc([C@@H]2c3cc4c(cc3[C@@H](NC(=O)NS(=O)(=O)Cc3ccccc3)[C@H]3COC(=O)[C@H]23)OCO4)cc(OC)c1O` the same measures were 8.63 µM, 14 µM, 11.8 µM and 11.2 µM.
For `COc1ccc(S(=O)(=O)NC(=O)N[C@@H]2c3cc4c(cc3[C@@H](c3cc(OC)c(O)c(OC)c3)[C@H]3C(=O)OC[C@@H]32)OCO4)c(OC)c1`, the 50% inhibitory concentration (IC50) in the assay on A549 was 8 µM; in assay [1] it was 8.56 µM; with KB, 8.08 µM; with DU-145, 8.51 µM.
The like results for `COc1cc([C@@H]2c3cc4c(cc3[C@@H](NC(=O)NS(=O)(=O)c3ccc5ccccc5c3)[C@H]3COC(=O)[C@H]23)OCO4)cc(OC)c1O` were, in that order, 8.49 µM, 8.62 µM, 9.7 µM and 10.5 µM.
For `COc1cc([C@@H]2c3cc4c(cc3[C@@H](NC(=O)NS(C)(=O)=O)[C@H]3COC(=O)[C@H]23)OCO4)cc(OC)c1OC` the same measures were > 20 µM, > 20 µM, > 20 µM and > 20 µM.
Take `CCS(=O)(=O)NC(=O)N[C@@H]1c2cc3c(cc2[C@@H](c2cc(OC)c(OC)c(OC)c2)[C@H]2C(=O)OC[C@@H]21)OCO3`: the IC50 (in the assay on A549; in assay [1]; in the assay with KB; in the assay with DU-145) was > 20 µM throughout.
Turning to `COc1cc([C@@H]2c3cc4c(cc3[C@@H](NC(=O)NS(=O)(=O)c3ccccc3)[C@H]3COC(=O)[C@H]23)OCO4)cc(OC)c1OC`, the concentration for half-maximal inhibition (IC50) in the assay with A549 was determined as 1.6 µM; in assay [1], 1.76 µM; in the assay on KB, 1.41 µM; in the assay with DU-145 it was 1.44 µM.
For `COc1cc([C@@H]2c3cc4c(cc3[C@@H](NC(=O)NS(=O)(=O)c3ccc(C)cc3)[C@H]3COC(=O)[C@H]23)OCO4)cc(OC)c1OC`, the IC50 (in the assay with A549; in assay [1]; with KB; in the assay on DU-145) was > 20 µM in each case.
Consider `COc1cc([C@@H]2c3cc4c(cc3[C@@H](NC(=O)NS(=O)(=O)c3ccc(Cl)cc3)[C@H]3COC(=O)[C@H]23)OCO4)cc(OC)c1OC`, for which the 50% inhibitory concentration (IC50) in the assay with A549 is 1.89 µM; in assay [1], 2.01 µM; in the assay on KB, 1.72 µM; in the assay with DU-145, 1.75 µM.
For `COc1cc([C@@H]2c3cc4c(cc3[C@@H](NC(=O)NS(C)(=O)=O)[C@H]3COC[C@H]23)OCO4)cc(OC)c1OC` the same measures were > 20 µM, > 20 µM, > 20 µM and > 20 µM.
For `COc1cc([C@@H]2c3cc4c(cc3[C@@H](NC(=O)NS(=O)(=O)c3ccc(C(C)C)cc3)[C@H]3COC[C@H]23)OCO4)cc(OC)c1OC`, the IC50 worked out at 11.8 µM with A549, 13.2 µM in assay [1], 11 µM in the assay on KB and 11.9 µM in the assay with DU-145.
The like results for `COc1ccc(S(=O)(=O)NC(=O)N[C@@H]2c3cc4c(cc3[C@@H](c3cc(OC)c(OC)c(OC)c3)[C@H]3COC[C@@H]32)OCO4)c(OC)c1` were, in that order, 14.9 µM, > 20 µM, 12 µM and 14.3 µM.
Turning to `COc1cc([C@@H]2c3cc4c(cc3[C@@H](NC(=O)NS(C)(=O)=O)[C@H]3COC(=O)[C@H]23)OCO4)cc(OC)c1O`, the IC50 (in the assay with A549; in assay [1]; in the assay with KB; in the assay on DU-145) was > 20 µM each time.
For `CCS(=O)(=O)NC(=O)N[C@@H]1c2cc3c(cc2[C@@H](c2cc(OC)c(O)c(OC)c2)[C@H]2C(=O)OC[C@@H]21)OCO3`, the 50% inhibitory concentration (IC50) (in the assay on A549; in assay [1]; in the assay with KB; in the assay with DU-145) was > 20 µM each time.
As to `CCCCS(=O)(=O)NC(=O)N[C@@H]1c2cc3c(cc2[C@@H](c2cc(OC)c(O)c(OC)c2)[C@H]2C(=O)OC[C@@H]21)OCO3`, the IC50 in the assay on A549 was 7.96 µM; in assay [1] it was 14 µM; with KB, 10.9 µM; with DU-145, 11.9 µM.
Turning to `COc1cc([C@@H]2c3cc4c(cc3[C@@H](O[C@@H]3O[C@@H]5CO[C@@H](C)O[C@H]5[C@H](O)[C@H]3O)[C@H]3COC(=O)[C@H]23)OCO4)cc(OC)c1O` [ETOPOSIDE], the IC50 in assay [1] was > 20 µM.

The values above are taken from ChEMBL document CHEMBL3102852, “Design, synthesis and cytotoxic activity of novel sulfonylurea derivatives of podophyllotoxin” (Bioorg Med Chem, 2014).
